# Results of several laboratories.
# Lines come from different studies, so protocols differ.
# Target: Dual specificity mitogen-activated protein kinase kinase 1 (MAP2K1, Homo sapiens, UniProt Q02750)
SMILES,observed,action,method,tested at,measurement,value
CCCCC(=O)Nc1ccc(-c2ccc3ncn(CCC)c(=O)c3c2)cn1,binding,,competition with immobilised ligand,0.5 µM,remaining binding,52%
Cc1cc(O)c(-c2ccc([C@@H](C)CN(C)C)cc2)c2c1[nH]c(=O)c1sccc12,enzyme activity,inhibitor,,0.1 µM,inhibition,8.68%
C=CC(=O)N1CCC[C@@H](n2nc(-c3ccc(Oc4ccccc4)cc3)c3c(N)ncnc32)C1,enzyme activity,inhibitor,,1 µM,inhibition,84%
COc1ccc2oc(-c3ccc4nc(N)oc4c3)c/c(=N\c3ccccc3NC(=O)CCN)c2c1,binding,,,1 µM,remaining binding,102%
Cc1ccc(NC(=O)c2ccnc(C(F)(F)F)c2)cc1-c1cc(OCCO)nc(N2CCOCC2)c1,binding,,competition with immobilised ligand,1 µM,remaining binding,86%
CO[C@@H]1[C@H](N(C)C(=O)c2ccccc2)C[C@H]2O[C@]1(C)n1c3ccccc3c3c4c(c5c6ccccc6n2c5c31)C(=O)NC4,enzyme activity,inhibitor,,1 µM,inhibition,30%
N#Cc1ccc(NC(=O)Nc2ccccc2)cc1,cell-free assay,,competition with immobilised ligand,25 µM,remaining binding,66%
COc1ccc2[nH]c3c4[nH]c5ccc(OC)cc5c4c4c(c3c2c1)C(=O)NC4=O,binding,,competition with immobilised ligand,1 µM,remaining binding,70%
